The values that follow come from ChEMBL document CHEMBL2086328, “¹⁸F-labeled 2-phenylquinoxaline derivatives as potential positron emission tomography probes for in vivo imaging of β-amyloid plaques” (Eur J Med Chem, 2012).

Series [1] has as its system Blood. Description: Biodistribution in ICR mouse blood at 370 kBq, iv after 30 mins by gamma counting. The format is ADME, organism-based. The conditions noted are these: in vivo, 0.5 h. The method, boiled down:
(§1)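 Male ICR mice (five weeks, 20–22 g), tail-vein injection of 18F tracer in 0.1 mL saline with 10% EtOH. Killed by decapitation at set times, n = 5 per time point. Organs removed, weighed and gamma-counted; %ID/g wet tissue from comparison with diluted aliquots of injected dose; mean ± SD.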

In series [2] the test system is Lung. Description: Biodistribution in ICR mouse lung at 370 kBq, iv after 60 mins by gamma counting. It counts as ADME, organism-based. Conditions: in vivo, 1 h. A digest of the protocol: as §1
The subject of series [3] is Lung. Nature of the series: Biodistribution in ICR mouse lung at 370 kBq, iv after 10 mins by gamma counting. Conditions: in vivo. It counts as ADME, organism-based. The method, boiled down: as §1
The subject of series [4] is Bone. Description: Biodistribution in ICR mouse bone at 370 kBq, iv after 60 mins by gamma counting. Conditions: in vivo, 1 h. The format is ADME, organism-based, Bone element. A digest of the protocol: as §1
Series [5] relates to Spleen. Nature of the series: Biodistribution in ICR mouse spleen at 370 kBq, iv after 2 mins by gamma counting. Conditions: in vivo. The format is ADME, organism-based. A digest of the protocol: as §1
The subject of series [6] is Heart. Description: Biodistribution in ICR mouse heart at 370 kBq, iv after 60 mins by gamma counting. It counts as ADME, organism-based. Conditions: in vivo, 1 h. The method, boiled down:
as §1

Series [7] has as its system Blood. Nature of the series: Biodistribution in ICR mouse blood at 370 kBq, iv after 2 mins by gamma counting. It counts as ADME, organism-based. The conditions noted are these: in vivo. The method, boiled down:
as §1

Series [8] relates to Brain. Nature of the series: Biodistribution in ICR mouse brain at 370 kBq, iv after 10 mins by gamma counting. The format is ADME, organism-based. The conditions noted are these: in vivo. The method, boiled down: as §1
In series [9] the test system is Lung. Nature of the series: Biodistribution in ICR mouse lung at 370 kBq, iv after 2 mins by gamma counting. The conditions noted are these: in vivo. It counts as ADME, organism-based. A digest of the protocol:
as §1

Series [10] has as its system Brain. Description: Biodistribution in ICR mouse brain at 370 kBq, iv after 30 mins by gamma counting. The conditions noted are these: in vivo, 0.5 h. It counts as ADME, organism-based. A digest of the protocol: as §1
For series [11], the system named is Heart. Nature of the series: Biodistribution in ICR mouse heart at 370 kBq, iv after 10 mins by gamma counting. It counts as ADME, organism-based. Conditions: in vivo. A digest of the protocol: as §1
Series [12] concerns Spleen. Nature of the series: Biodistribution in ICR mouse spleen at 370 kBq, iv after 10 mins by gamma counting. It counts as ADME, organism-based. Conditions: in vivo. The method, boiled down: as §1
Series [13] has as its system Intestine. Nature of the series: Biodistribution in ICR mouse intestine at 370 kBq, iv after 10 mins by gamma counting. It counts as ADME, organism-based. The conditions noted are these: in vivo. The method, boiled down: as §1
The test system of series [14] is Spleen. Description: Biodistribution in ICR mouse spleen at 370 kBq, iv after 60 mins by gamma counting. The format is ADME, organism-based. The conditions noted are these: in vivo, 1 h. A digest of the protocol: as §1
In series [15] the test system is Brain. Description: Ratio of drug level in ICR mouse brain after 2 mins to ICR mouse brain after 60 mins at 370 kBq, iv. It counts as ADME, organism-based. Conditions: in vivo. The method, boiled down: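 Same intravenous study in ICR mice (370 kBq 18F tracer in saline/10% EtOH, n = 5 per time point). Ratio is brain %ID/g at 2 min divided by brain %ID/g at 60 min post-injection.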

Series [16] concerns Kidney. Description: Biodistribution in ICR mouse kidney at 370 kBq, iv after 2 mins by gamma counting. It counts as ADME, organism-based. The conditions noted are these: in vivo. The method, boiled down: as §1
Series [17] has as its system Kidney. Nature of the series: Biodistribution in ICR mouse kidney at 370 kBq, iv after 60 mins by gamma counting. The format is ADME, organism-based. The conditions noted are these: in vivo, 1 h. A digest of the protocol: as §1
The test system of series [18] is Kidney. Description: Biodistribution in ICR mouse kidney at 370 kBq, iv after 30 mins by gamma counting. The format is ADME, organism-based. The conditions noted are these: in vivo, 0.5 h. A digest of the protocol: as §1
Series [19] deals with Stomach. Nature of the series: Biodistribution in ICR mouse stomach at 370 kBq, iv after 60 mins by gamma counting. The format is ADME, organism-based. Conditions: in vivo, 1 h. A digest of the protocol: as §1
In series [20] the test system is Blood. Description: Biodistribution in ICR mouse blood at 370 kBq, iv after 10 mins by gamma counting. The format is ADME, organism-based. Conditions: in vivo. The method, boiled down: as §1
Series [21] relates to Intestine. Nature of the series: Biodistribution in ICR mouse intestine at 370 kBq, iv after 60 mins by gamma counting. It counts as ADME, organism-based. The conditions noted are these: in vivo, 1 h. A digest of the protocol: as §1
In series [22] the test system is Heart. Description: Biodistribution in ICR mouse heart at 370 kBq, iv after 2 mins by gamma counting. It counts as ADME, organism-based. Conditions: in vivo. A digest of the protocol: as §1
The test system of series [23] is Stomach. Description: Biodistribution in ICR mouse stomach at 370 kBq, iv after 2 mins by gamma counting. The format is ADME, organism-based. The conditions noted are these: in vivo. A digest of the protocol:
as §1

Series [24] relates to Intestine. Description: Biodistribution in ICR mouse intestine at 370 kBq, iv after 2 mins by gamma counting. It counts as ADME, organism-based. The conditions noted are these: in vivo. A digest of the protocol:
as §1

Series [25] concerns Brain. Nature of the series: Biodistribution in ICR mouse brain at 370 kBq, iv after 60 mins by gamma counting. The conditions noted are these: in vivo, 1 h. It counts as ADME, organism-based. The method, boiled down: as §1
Series [26] deals with Liver. Description: Biodistribution in ICR mouse liver at 370 kBq, iv after 60 mins by gamma counting. It counts as ADME, organism-based. The conditions noted are these: in vivo, 1 h. The method, boiled down: as §1
Series [27] deals with Bone. Nature of the series: Biodistribution in ICR mouse bone at 370 kBq, iv after 10 mins by gamma counting. It counts as ADME, organism-based, Bone element. The conditions noted are these: in vivo. The method, boiled down:
as §1

Series [28] relates to Liver. Description: Biodistribution in ICR mouse liver at 370 kBq, iv after 2 mins by gamma counting. The format is ADME, organism-based. The conditions noted are these: in vivo. A digest of the protocol:
as §1

The subject of series [29] is Bone. Description: Biodistribution in ICR mouse bone at 370 kBq, iv after 2 mins by gamma counting. It counts as ADME, organism-based, Bone element. The conditions noted are these: in vivo. The method, boiled down: as §1
For series [30], the system named is Lung. Description: Biodistribution in ICR mouse lung at 370 kBq, iv after 30 mins by gamma counting. It counts as ADME, organism-based. Conditions: in vivo, 0.5 h. The method, boiled down:
as §1

Series [31] has as its system Intestine. Nature of the series: Biodistribution in ICR mouse intestine at 370 kBq, iv after 30 mins by gamma counting. It counts as ADME, organism-based. The conditions noted are these: in vivo, 0.5 h. The method, boiled down: as §1
In series [32] the test system is Spleen. Description: Biodistribution in ICR mouse spleen at 370 kBq, iv after 30 mins by gamma counting. The format is ADME, organism-based. The conditions noted are these: in vivo, 0.5 h. The method, boiled down:
as §1

In series [33] the test system is Liver. Description: Biodistribution in ICR mouse liver at 370 kBq, iv after 10 mins by gamma counting. It counts as ADME, organism-based. Conditions: in vivo. A digest of the protocol: as §1
Series [34] concerns Blood. Description: Biodistribution in ICR mouse blood at 370 kBq, iv after 60 mins by gamma counting. Conditions: in vivo, 1 h. The format is ADME, organism-based. A digest of the protocol:
as §1

The nature of series [35]: Lipophilicity, log D of the compound. The format is physicochemical. Conditions: octanol/water. A digest of the protocol:
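18F tracer (740 kBq) in 3 g n-octanol plus 3 g PBS (0.05 M, pH 7.4). Vortexed 3 min at room temperature, centrifuged 5 min at 3000 rpm; weighed samples from octanol and buffer layers counted.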

The test system of series [36] is Stomach. Description: Biodistribution in ICR mouse stomach at 370 kBq, iv after 30 mins by gamma counting. It counts as ADME, organism-based. The conditions noted are these: in vivo, 0.5 h. The method, boiled down: as §1
Series [37] relates to Stomach. Description: Biodistribution in ICR mouse stomach at 370 kBq, iv after 10 mins by gamma counting. It counts as ADME, organism-based. Conditions: in vivo. The method, boiled down: as §1
The test system of series [38] is Kidney. Nature of the series: Biodistribution in ICR mouse kidney at 370 kBq, iv after 10 mins by gamma counting. It counts as ADME, organism-based. Conditions: in vivo. The method, boiled down:
as §1

The subject of series [39] is Bone. Nature of the series: Biodistribution in ICR mouse bone at 370 kBq, iv after 30 mins by gamma counting. It counts as ADME, organism-based, Bone element. The conditions noted are these: in vivo, 0.5 h. A digest of the protocol: as §1
The test system of series [40] is Brain. Nature of the series: Biodistribution in ICR mouse brain at 370 kBq, iv after 2 mins by gamma counting. It counts as ADME, organism-based. Conditions: in vivo. The method, boiled down:
as §1

The subject of series [41] is Liver. Nature of the series: Biodistribution in ICR mouse liver at 370 kBq, iv after 30 mins by gamma counting. The format is ADME, organism-based. Conditions: in vivo, 0.5 h. The method, boiled down:
as §1

Series [42] relates to Heart. Description: Biodistribution in ICR mouse heart at 370 kBq, iv after 30 mins by gamma counting. The format is ADME, organism-based. The conditions noted are these: in vivo, 0.5 h. A digest of the protocol:
as §1

Series [43] can be described thus: Binding affinity to beta-amyloid.

The logD is lipophilicity at a set pH, counting ionised and neutral species. The low end stands for lower lipophilicity, the high end for higher lipophilicity. In general, Ki refers to the equilibrium dissociation constant of an inhibitor or competing ligand from its target. A low value points to tighter binding.

As for `CNc1ccc2nc(-c3ccc(OCCOCCOCC[18F])cc3)cnc2c1`, the Drug uptake in series [1] was 2.38 % ID/g; in [2] it was 1.15 % ID/g; in series [3], 2.4 % ID/g; in [4], 1.78 % ID/g; in series [5], 2.07 % ID/g; in series [6] it was 1.03 % ID/g. For the same molecule, the Drug uptake worked out at 5.51 % ID/g in series [7]; 1.44 % ID/g in series [8]; 4.07 % ID/g in series [9]; 0.83 % ID/g in [10]; 1.76 % ID/g in [11]; 1.65 % ID/g in series [12]. The Drug uptake in series [13] was 12.26 %ID; in series [14] it was 0.94 % ID/g; in [16], 5.52 % ID/g; in series [17], 1.65 % ID/g; in series [18], 3.27 % ID/g; in series [19], 6.53 %ID. For the same molecule, the Drug uptake was determined as 3.32 % ID/g in series [20]; 39.02 %ID in [21]; 3.21 % ID/g in series [22]; 1.55 %ID in series [23]; 6.06 %ID in series [24]; 0.64 % ID/g in series [25]. Moreover, the Drug uptake in series [26] was determined as 4.89 % ID/g; in [27], 1 % ID/g; in [28] it was 14.18 % ID/g; in series [29], 1.49 % ID/g; in [30], 1.76 % ID/g; in series [31], 32.83 %ID. Also, the Drug uptake is 1.21 % ID/g in series [32]; 14.09 % ID/g in series [33]; 1.54 % ID/g in series [34]; 3.21 %ID in series [36]; 2.81 %ID in [37]; 3.91 % ID/g in series [38]. Besides, the Drug uptake in series [39] came out at 1.12 % ID/g; in series [40] it was 2.49 % ID/g; in series [41] it was 7.9 % ID/g; in [42], 1.19 % ID/g. The Ratio in series [15] came out at 3.89. Also, in series [35], the log distribution coefficient (logD) was determined as 2.79.

`[11CH3]Nc1ccc(-c2nc3ccc(O)cc3s2)cn1` came in with a Ki in series [43] of 1.7 nM.
